Our source for the inhibition and Activity values is ChEMBL document CHEMBL5678799 (Biochem J, 2009).

The source made the active and inactive calls. No cut-off for these calls is given here.

Series [1] concerns HEK293. As to the kind of experiment: Inhibition of PI3K in IGF1-stimulated HEK293 cells assessed as reduction in IGF1-stimulated PtdIns(3,4,5)P3 production at 2 uM pre incubated for 30 mins followed by IGF1-stimulation for 10 mins. In kind it is cell-based. The conditions noted are these: Homo sapiens.
Series [2] has as its system HeLa. Briefly: Inhibition of PI3K/mTOR in human HeLa cells assessed as reduction in NDRG1 phosphorylation incubated ay 1 uM for 30 mins by immunoblot analysis. In kind it is cell-based. The method, boiled down:
(§1)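 HeLa cells or wild-type/knockout MEFs cultured in 10% serum and treated 30 min with inhibitor. Lysed in Tris lysis buffer and extracts immunoblotted with an antibody to NDRG1 phosphorylated at Thr346/356/366. Three experiments.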
For orientation: Immunoblotting shows a protein as a band on a membrane.

Series [3] relates to HEK293. As to the kind of experiment: Inhibition of PI3K in serum starved HEK293 cells expressing GST-tagged-AKT1 S473D mutant assessed as reduction in IGF1-stimulated AKT1 phosphorylation at Thr308 residue at 1 uM incubated for 20 mins by immunoblot analysis. In kind it is cell-based. The note with it: Homo sapiens. The method, boiled down:
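HEK-293 cells transfected with wild-type or S473D GST–Akt1. At 24 h, serum-starved 16 h, pretreated 30 min with inhibitor, then stimulated with IGF-1 for 20 min. Lysates immunoblotted for Thr308 phosphorylation. Three separate experiments.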

The subject of series [4] is MEF. Briefly: Inhibition of PI3K in serum starved MEF cells assessed as reduction IGF1-stimulated AKT phosphorylation at Thr308 residue at 1 uM incubated for 20 mins by immunoblot analysis. It is filed as cell-based. The note with it: Mus musculus. The method in brief: (§2)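 Wild-type, Rictor-, mLST8- or Sin1-knockout MEFs serum-deprived, pretreated 30 min with inhibitor, then stimulated with IGF-1 for 20 min. Lysates immunoblotted for Akt Thr308 phosphorylation. Three independent experiments.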

Series [5] relates to MEF. Briefly: Inhibition of PI3K in serum starved Rictor knockout MEF cells assessed as reduction IGF1-stimulated AKT phosphorylation at Thr308 residue at 1 uM incubated for 20 mins by immunoblot analysis. In kind it is cell-based. The note with it: Mus musculus. The method, boiled down: as §2
In series [6] the test system is MEF. Briefly: Inhibition of PI3K in serum starved mLST8 knockout MEF cells assessed as reduction IGF1-stimulated AKT phosphorylation at Thr308 residue at 1 uM incubated for 20 mins by immunoblot analysis. It is filed as cell-based. The conditions noted are these: Mus musculus. The method in brief: as §2
For series [7], the system named is MEF. As to the kind of experiment: Inhibition of PI3K in serum starved sin1 knockout MEF cells assessed as reduction IGF1-stimulated AKT phosphorylation at Thr308 residue at 1 uM incubated for 20 mins by immunoblot analysis. In kind it is cell-based. The conditions noted are these: Mus musculus. The method in brief: as §2
For series [8], the system named is MEF. Briefly: Inhibition of PI3K/mTOR in MEF cells assessed as reduction in NDRG1 phosphorylation incubated ay 1 uM for 30 mins by immunoblot analysis. It is filed as cell-based. The note with it: Mus musculus. The method, boiled down:
as §1

Series [9] concerns the target T1, Mitogen-activated protein kinase; ERK1/ERK2 (Homo sapiens) (UniProt P27361+P28482). Briefly: Inhibition of ERK1/2 in serum starved/PMA-stimulated HEK293 cells assessed as reduction in RSK activity at 200 nM using crosstide as substrate incubated for 30 mins in presence of [32P]-ATP by liquid-scintillation counting method. In kind it is cell-based.
The target in series [10] is T1, Mitogen-activated protein kinase; ERK1/ERK2 (Homo sapiens). As to the kind of experiment: Inhibition of ERK1/2 in serum starved/PMA-stimulated HEK293 cells assessed as reduction in RSK phosphorylation at S227 residues at 200 nM incubated for 30 mins by immunoblot analysis. It is filed as cell-based.
Series [11] shares this target. As to the kind of experiment: Inhibition of ERK1/2 in serum starved/PMA-stimulated HEK293 cells assessed as reduction in ERK1/2 phosphorylation at T202/Y204 residues at 200 nM incubated for 30 mins by immunoblot analysis. It is filed as cell-based.
The target is the same in series [12]. Briefly: Inhibition of ERK1/2 in serum starved/PMA-stimulated HEK293 cells assessed as reduction in RSK phosphorylation at S380 residues at 200 nM incubated for 30 mins by immunoblot analysis. It is filed as cell-based.
Series [13] has the same target. As to the kind of experiment: Inhibition of ERK1/2 in serum starved/PMA-stimulated HEK293 cells assessed as reduction in RSK phosphorylation at T573 residues at 200 nM incubated for 30 mins by immunoblot analysis. It is filed as cell-based.
The test system of series [14] is MEF. Briefly: Induction of cell cycle arrest in MEF cells assessed as accumulation at G2 phase at 100 nM incubated for 1 to 3 days by propidium iodide staining based flow cytometric analysis (reference value: 15.4 +/- 2.04%). The conditions noted are these: mouse, 0.1 µM, time 1-3 day. In kind it is toxicity. On the technique in general: A flow cytometer gives signals particle by particle.

The test system of series [15] is MEF. As to the kind of experiment: Induction of cell cycle arrest in MEF cells assessed as accumulation at S phase at 100 nM incubated for 1 to 3 days by propidium iodide staining based flow cytometric analysis (reference value: 61.5 +/- 0.78%). The note with it: mouse, 0.1 µM, time 1-3 day. It is filed as toxicity.
The test system of series [16] is MEF. Briefly: Induction of cell cycle arrest in MEF cells assessed as accumulation at G1 phase at 100 nM incubated for 1 to 3 days by propidium iodide staining based flow cytometric analysis (reference value: 21.4 +/- 1.7%). It is filed as toxicity. The conditions noted are these: mouse, 0.1 µM, time 1-3 day.
The test system of series [17] is MEF. Briefly: Induction of cell cycle arrest in mLST8 knockout MEF cells assessed as accumulation at G2 phase at 100 nM incubated for 1 to 3 days by propidium iodide staining based flow cytometric analysis (reference value: 14.1 +/- 0.69%). It is filed as toxicity. The conditions noted are these: mouse, 0.1 µM, time 1-3 day.
Series [18] deals with MEF. As to the kind of experiment: Induction of cell cycle arrest in mLST8 knockout MEF cells assessed as accumulation at S phase at 100 nM incubated for 1 to 3 days by propidium iodide staining based flow cytometric analysis (reference value: 59.7 +/- 0.49%). It is filed as toxicity. The note with it: mouse, 0.1 µM, time 1-3 day.
Series [19] deals with MEF. As to the kind of experiment: Induction of cell cycle arrest in mLST8 knockout MEF cells assessed as accumulation at G1 phase at 100 nM incubated for 1 to 3 days by propidium iodide staining based flow cytometric analysis (reference value: 22.2 +/- 0.59%). It is filed as toxicity. The note with it: mouse, 0.1 µM, time 1-3 day.
Series [20] has as its target Serine/threonine-protein kinase mTOR (Homo sapiens) (UniProt P42345). The note with it: HeLa, dose 100.0 nM, time 30.0 min.
Series [21] has as its target Serine/threonine-protein kinase mTOR (Mus musculus) (UniProt Q9JLN9). The conditions noted are these: MEF, dose 100.0 nM, time 30.0 min.
Series [22] has the same target. The note with it: MEF, dose 100.0 nM, time 30.0 min. This is another data set of the same source.
Series [23] has the same target. The note with it: MEF, dose 100.0 nM, time 30.0 min. The source holds these as a separate data set.
For series [24] the target is unchanged. The note with it: MEF, dose 100.0 nM, time 30.0 min. The source holds these as a separate data set.
Series [25] shares this target. The note with it: MEF, dose 100.0 nM, time 30.0 min. This is another data set of the same source.
The target of series [26] is Serine/threonine-protein kinase mTOR (Homo sapiens) (UniProt P42345). The note with it: HEK293, dose 100.0 nM, time 30.0 min.
For series [27] the target is unchanged. The conditions noted are these: HEK293, dose 100.0 nM, time 30.0 min. This is another data set of the same source.

T1 sequence (P27361 whole entry, looked up): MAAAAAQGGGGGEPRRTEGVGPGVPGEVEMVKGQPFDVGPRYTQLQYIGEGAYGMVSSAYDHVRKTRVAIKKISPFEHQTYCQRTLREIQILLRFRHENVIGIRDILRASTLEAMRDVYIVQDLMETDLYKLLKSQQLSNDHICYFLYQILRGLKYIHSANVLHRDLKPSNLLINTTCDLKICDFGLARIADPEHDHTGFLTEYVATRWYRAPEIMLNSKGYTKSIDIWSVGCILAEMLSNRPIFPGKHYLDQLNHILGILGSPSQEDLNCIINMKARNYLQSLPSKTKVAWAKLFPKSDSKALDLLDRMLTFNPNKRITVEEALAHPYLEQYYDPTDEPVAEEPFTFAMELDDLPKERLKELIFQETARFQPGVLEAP
T1 sequence (P28482 whole entry, looked up): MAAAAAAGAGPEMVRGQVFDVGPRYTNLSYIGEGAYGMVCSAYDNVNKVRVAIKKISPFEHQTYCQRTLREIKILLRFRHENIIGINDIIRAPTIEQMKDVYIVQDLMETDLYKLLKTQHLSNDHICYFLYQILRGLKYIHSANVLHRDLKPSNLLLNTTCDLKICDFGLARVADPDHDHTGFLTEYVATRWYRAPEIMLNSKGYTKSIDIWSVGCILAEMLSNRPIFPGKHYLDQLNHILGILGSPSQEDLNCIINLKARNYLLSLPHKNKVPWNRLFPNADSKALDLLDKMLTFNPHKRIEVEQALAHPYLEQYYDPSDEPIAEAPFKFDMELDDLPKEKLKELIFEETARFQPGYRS

As for `Oc1cccc(-c2nc(N3CCOCC3)c3oc4ncccc4c3n2)c1`, the inhibition result in series [1], in series [2], in series [3], in series [4], in series [5] and in series [6] was “Active” each time. Moreover, the inhibition result in series [7] and in series [8] was “Active” each time.

Take `O=C(NOCC(O)CO)c1ccc(F)c(F)c1Nc1ccc(I)cc1Cl` (configuration not stated): the inhibition entry in [9], in [10], in [11], in [12] and in series [13] was “Active” each time.

In the case of `CO[C@H]1C[C@@H]2CC[C@@H](C)[C@@](O)(O2)C(=O)C(=O)N2CCCC[C@H]2C(=O)O[C@H]([C@H](C)C[C@@H]2CC[C@@H](O)[C@H](OC)C2)CC(=O)[C@H](C)/C=C(\C)[C@@H](O)[C@@H](OC)C(=O)[C@H](C)C[C@H](C)/C=C/C=C/C=C/1C` [SIROLIMUS], the Activity in series [14] amounted to 11.2%; in series [15], 56.7%; in series [16], 29.8%; in series [17], 14.4%; in series [18], 46.5%; in [19], 35.8%. Also, the inhibition entry in series [20] and in series [21] was “inactive” throughout. The inhibition result in series [22], in [23], in series [24], in [25], in [26] and in [27] was “Active” throughout.
